Calls of active or inactive are those of the source. The calls are words filed in the database; no cut-off is given here.
What was measured:
Mus musculus [1] = assay: CNS activity in po dosed mouse assessed as alteration of exploratory behaviour; assay type: functional; conditions: for minimal effective dose: Mus musculus, po, read-out: MED
Procedure, shortened: (§1)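 Mice in groups of five, dosed orally, placed in doughnut-shaped activity cages (six infrared photocells) 90 min post-dose. Beam breaks counted cumulatively at 30, 60, 90 and 120 min in cage ([…]) plus 120-min total. Counts compared with vehicle-injected controls. Compounds dissolved in acetone.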

Rattus norvegicus [2] = assay: CNS activity in po dosed rat assessed as protection against muricide; assay type: functional; conditions: for minimal effective dose: Rattus norvegicus, po, read-out: MED
Procedure, shortened: (§2)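 Rats with innate mouse-killing behaviour, control kill time under 5 s; three rats per dose, oral dosing, vehicle controls at equal injection volume. Muricide scored 15–360 min post-dose (0 = 0–59 s, 1 = 60–120 s, 2 = >120 s). Scores converted to percent protection versus vehicle; Student's t test for significance.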

Rattus norvegicus [3] = assay: CNS activity in septal-lesioned rat assessed as decrease in hyperreactivity behaviour at 10 mg/kg, po; assay type: functional, organism-based; design: dose 10 mg/kg
Procedure, shortened: (§3)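 Septal-lesioned rats rated hyperreactive at score ≥11 used as their own controls; oral dosing. Reactivity rated at 30, 60, 120, 240, 300 min post-dose. P value = postdrug rating sum / predrug sum per period. E value = mean of ten 30-min periods over 300 min, interpolated, / predrug sum. Student's t test, p<0.01.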

Mus musculus [4] = assay: CNS activity in mouse assessed as alteration of exploratory behaviour at 20 mg/kg, po; assay type: functional, organism-based; design: dose 20 mg/kg; procedure, shortened: as §1
Rattus norvegicus [5] = assay: CNS activity in rat assessed as protection against muricide at 10 mg/kg, po; assay type: functional, organism-based; design: dose 10 mg/kg; procedure, shortened: as §2
Rattus norvegicus [6] = assay: CNS activity in po dosed septal-lesioned rat assessed as decrease in hyperreactivity behaviour; assay type: functional; conditions: for minimal effective dose: Rattus norvegicus, po, read-out: MED; procedure, shortened: as §3

CCCCCCC(C)(C)c1cc(N)c2c(c1)OC(C)(C)C1=C2CC(C)CC1 (stereo in doubt; l-10c) [listing 1 of 2 here]
MED (Mus musculus [1]): 5 mg/kg
MED (Rattus norvegicus [2]): 10 mg/kg

CCCCCC(C)C(C)c1cc(S)c2c(c1)OC(C)(C)C1=C2CC(C)CC1 (racemic)
Activity (Rattus norvegicus [3]): inactive
Activity (Mus musculus [4]): inactive
Activity (Rattus norvegicus [5]): inactive

CCCCCCC(C)(C)c1cc(N)c2c(c1)OC(C)(C)C1=C2CC(C)CC1 (stereo in doubt; l-10c) [listing 2 of 2 here]
Activity (Rattus norvegicus [3]): inactive

CCCCCC(C)C(C)c1cc(NC(C)=O)c2c(c1)OC(C)(C)C1=C2CC(C)CC1 (racemic)
Activity (Rattus norvegicus [3]): inactive
Activity (Mus musculus [4]): inactive
minimal effective dose (Rattus norvegicus [2]): 10 mg/kg

CCCCCc1cc(NC(C)=O)c2c(c1)OC(C)(C)C1=C2CC(C)CC1 (racemic)
Activity (Rattus norvegicus [3]): inactive
Activity (Mus musculus [4]): inactive
Activity (Rattus norvegicus [5]): inactive

CCCCCc1cc2c(c(N(C)C)c1)C1=C(CCC(C)C1)C(C)(C)O2 (racemic)
Activity (Rattus norvegicus [3]): inactive
Activity (Mus musculus [4]): inactive
Activity (Rattus norvegicus [5]): inactive

CCCCCc1cc(S)c2c(c1)OC(C)(C)C1=C2CC(C)CC1 (racemic)
Activity (Rattus norvegicus [3]): inactive
Activity (Mus musculus [4]): inactive
Activity (Rattus norvegicus [5]): inactive

CCCCCCC(C)(C)c1cc(O)c2c(c1)OC(C)(C)C1=C2CC(C)CC1 (stereo in doubt; d-4c)
MED (Rattus norvegicus [6]): 2.5 mg/kg
MED (Mus musculus [1]): 0.31 mg/kg
MED (Rattus norvegicus [2]): 5 mg/kg

CCCCCCC(C)(C)c1cc(N)c2c(c1)OC(C)(C)C1=C2CC(C)CC1 (racemic) [listing 1 of 2 here]
minimal effective dose (Mus musculus [1]): 5 mg/kg
minimal effective dose (Rattus norvegicus [2]): 10 mg/kg

CCCCCc1cc(O)c2c(c1)OC(C)(C)C1=C2CC(C)CC1 (racemic)
Activity (Rattus norvegicus [3]): inactive
Activity (Mus musculus [4]): inactive
minimal effective dose (Rattus norvegicus [2]): 10 mg/kg

CCCCCCC(C)(C)c1cc(N)c2c(c1)OC(C)(C)C1=C2CC(C)CC1 (stereo in doubt; d-10c) [listing 1 of 2 here]
MED (Mus musculus [1]): 10 mg/kg

CCCCCC(C)C(C)c1cc(NC)c2c(c1)OC(C)(C)C1=C2CC(C)CC1 (racemic)
minimal effective dose (Mus musculus [1]): 20 mg/kg
Activity (Rattus norvegicus [3]): inactive
Activity (Rattus norvegicus [5]): inactive

CCCCCC(C)C(C)c1cc2c(c(N(C)C)c1)C1=C(CCC(C)C1)C(C)(C)O2 (racemic)
minimal effective dose (Mus musculus [1]): 20 mg/kg
Activity (Rattus norvegicus [3]): inactive
Activity (Rattus norvegicus [5]): inactive

CCCCCCC(C)(C)c1cc(O)c2c(c1)OC(C)(C)C1=C2CC(C)CC1 (stereo in doubt; l-4c)
MED (Rattus norvegicus [2]): 1.25 mg/kg

CCCCCC(C)C(C)c1cc(N)c2c(c1)OC(C)(C)C1=C2CC(C)CC1 (racemic)
minimal effective dose (Rattus norvegicus [6]): 10 mg/kg
minimal effective dose (Mus musculus [1]): 2.5 mg/kg
minimal effective dose (Rattus norvegicus [2]): 5 mg/kg

CCCCCCC(C)(C)c1cc(O)c2c(c1)OC(C)(C)C1=C2CC(C)CC1 (racemic)
minimal effective dose (Rattus norvegicus [6]): 1.25 mg/kg
minimal effective dose (Mus musculus [1]): 0.62 mg/kg
MED (Rattus norvegicus [2]): 0.62 mg/kg

CCCCCCC(C)(C)c1cc(N)c2c(c1)OC(C)(C)C1=C2CC(C)CC1 (racemic) [listing 2 of 2 here]
Activity (Rattus norvegicus [3]): inactive

CCCCCCC(C)(C)c1cc(NS(C)(=O)=O)c2c(c1)OC(C)(C)C1=C2CC(C)CC1 (racemic)
minimal effective dose (Mus musculus [1]): 20 mg/kg
Activity (Rattus norvegicus [3]): inactive
Activity (Rattus norvegicus [5]): inactive

CCCCCc1cc(N)c2c(c1)OC(C)(C)C1=C2CC(C)CC1 (racemic)
Activity (Rattus norvegicus [3]): inactive
Activity (Mus musculus [4]): inactive
Activity (Rattus norvegicus [5]): inactive

CCCCCC(C)C(C)c1cc(O)c2c(c1)OC(C)(C)C1=C2CC(C)CC1 (racemic)
minimal effective dose (Rattus norvegicus [6]): 5 mg/kg
minimal effective dose (Mus musculus [1]): 0.62 mg/kg
minimal effective dose (Rattus norvegicus [2]): 2.5 mg/kg

CCCCCCC(C)(C)c1cc(N)c2c(c1)OC(C)(C)C1=C2CC(C)CC1 (stereo in doubt; d-10c) [listing 2 of 2 here]
Activity (Rattus norvegicus [3]): inactive
Activity (Rattus norvegicus [5]): inactive
